{"source": "ChEMBL document CHEMBL1123026", "about": "“Preparation and antiarthritic and analgesic activity of 4,5-diaryl-2-(substituted thio)-1H-imidazoles and their sulfoxides and sulfones” (1985)", "assay_type_in_all_cases": "functional", "key": {"[1]": {"tested_on": "Rattus norvegicus", "test": "Effective dose determined against rat adjuvant arthritis after peroral administration", "conditions": "po", "outline": "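Male Lewis rats (130-150 g) given 0.1 mL Mycobacterium butyricum adjuvant (5 mg/mL in mineral oil) s.c. into the right hind paw; arthritis developed for 2 weeks. Groups of 10 matched for severity were dosed orally by gavage in PVA-acacia vehicle (10 mL/kg) for 7 days. Uninjected left paw volume was measured the day after the last dose. Percent decrease was calculated vs arthritic and nonarthritic controls. ED50 was read from a visually fitted semilog dose-response line.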"}, "[2]": {"tested_on": "Mus musculus", "test": "Effective dose by mouse phenyl-p-benzoquinone writhing (PQW)assay after peroral administration; activity value ranges from (8.6 - 78.6)", "conditions": "po", "outline": "(§1)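 Fasted (17-21 h) female white mice, 5-20 per double-blind test, dosed orally with compound suspended in 1% methylcellulose. 0.20 mL aqueous 0.01% phenyl-p-benzoquinone given i.p. 6 min before a 10-min observation for stretching/writhing. ED50 (dose protecting 50% of mice) calculated by the moving-average method.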"}, "[3]": {"tested_on": "Rattus norvegicus", "test": "Decrease in paw volume was evaluated at dose 10 mg/kg", "outline": "(§2)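 Male Lewis rats (130-150 g) got 0.1 mL adjuvant (heat-killed Mycobacterium butyricum, 5 mg/mL in mineral oil) subplantar in the right hind paw and were left 2 weeks. Groups of 10 matched for severity were dosed orally by gavage (PVA-acacia vehicle, 10 mL/kg) for 7 days. Uninjected left hind paw volume was read the next day. % decrease = (arthritic control − treated)/(arthritic − nonarthritic control) × 100; Student's t-test.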"}, "[4]": {"tested_on": "Mus musculus", "test": "Effective dose determined by mouse phenyl-p-benzoquinone writhing (PQW) assay after peroral administration", "conditions": "po", "outline": "as §1"}, "[5]": {"tested_on": "Mus musculus", "test": "Effective dose by mouse phenyl-p-benzoquinone writhing (PQW)assay after peroral administration; activity value ranges from (10.9-125.8)", "conditions": "po", "outline": "as §1"}, "[6]": {"tested_on": "Mus musculus", "test": "Effective dose by mouse phenyl-p-benzoquinone writhing (PQW)assay after peroral administration; activity value ranges from (22.9 - 118)", "conditions": "po", "outline": "as §1"}, "[7]": {"tested_on": "Mus musculus", "test": "Effective dose by mouse phenyl-p-benzoquinone writhing (PQW)assay after peroral administration; activity value ranges from (0.028-0.065)", "conditions": "po"}, "[8]": {"tested_on": "Mus musculus", "test": "Effective dose by mouse phenyl-p-benzoquinone writhing (PQW)assay after peroral administration; 5.3-45.9", "conditions": "po"}, "[9]": {"tested_on": "Rattus norvegicus", "test": "Decrease in paw volume by the effect of compound at a dose of 75 mg/kg, highest dose (75 mg/kg)", "outline": "as §2"}, "[10]": {"tested_on": "Mus musculus", "test": "Effective dose by mouse phenyl-p-benzoquinone writhing (PQW)assay after peroral administration; activity value ranges from (6.0 - 18.0)", "conditions": "po", "outline": "as §1"}, "[11]": {"tested_on": "Mus musculus", "test": "Effective dose by mouse phenyl-p-benzoquinone writhing (PQW)assay after peroral administration; activity value ranges from (2.3-15.7)", "conditions": "po", "outline": "as §1"}, "[12]": {"tested_on": "Mus musculus", "test": "Effective dose by mouse phenyl-p-benzoquinone writhing (PQW)assay after peroral administration; activity value ranges from (0.05-0.27)", "conditions": "po"}, "[13]": {"tested_on": "Mus musculus", "test": "Effective dose by mouse phenyl-p-benzoquinone writhing (PQW)assay after peroral administration; 16.6-69.5", "conditions": "po"}}, "data": [{"compound": "COc1ccc(-c2nc(S(=O)(=O)CC(C)=O)[nH]c2-c2ccc(OC)cc2)cc1", "values": [{"measurement": "ED50", "setting": "[1]", "result": 20, "unit": "mg/kg"}, {"measurement": "ED50", "setting": "[2]", "result": 26, "unit": "mg/kg"}]}, {"compound": "CCOc1ccc(-c2[nH]c(SC(F)(F)C(F)F)nc2-c2ccccc2)cc1", "values": [{"measurement": "Decrease", "setting": "[3]", "result": 32, "unit": "%"}, {"measurement": "ED50", "setting": "[4]", "result": "> 130", "unit": "mg/kg"}]}, {"compound": "COc1ccc(-c2nc([S+]([O-])C(F)(F)F)[nH]c2-c2ccc(OC)cc2)cc1", "note": "(centres undefined)", "values": [{"measurement": "ED50", "setting": "[1]", "result": 3, "unit": "mg/kg"}, {"measurement": "ED50", "setting": "[5]", "result": 37, "unit": "mg/kg"}]}, {"compound": "[O-][S+](c1nc(-c2ccc(Cl)c(Cl)c2)c(-c2ccccc2)[nH]1)C(F)(F)C(F)F", "note": "(centres undefined)", "values": [{"measurement": "ED50", "setting": "[6]", "result": 52, "unit": "mg/kg"}, {"measurement": "ED50", "setting": "[1]", "result": 0.45, "unit": "mg/kg"}]}, {"compound": "COc1ccc(-c2nc(S(=O)(=O)C(F)(F)F)[nH]c2-c2ccc(OC)cc2)cc1", "values": [{"measurement": "ED50", "setting": "[7]", "result": 0.043, "unit": "mg/kg"}]}, {"compound": "Fc1ccc(-c2nc(SC(F)(F)F)[nH]c2-c2ccc(F)cc2)cc1", "values": [{"measurement": "ED50", "setting": "[8]", "result": 15.6, "unit": "mg/kg"}, {"measurement": "ED50", "setting": "[1]", "result": 0.035, "unit": "mg/kg"}]}, {"compound": "CC[S+]([O-])c1nc(-c2ccccc2)c(-c2ccccc2)[nH]1", "note": "(centres undefined)", "values": [{"measurement": "ED50", "setting": "[4]", "result": "> 130", "unit": "mg/kg"}, {"measurement": "Decrease", "setting": "[9]", "result": 44, "unit": "%"}]}, {"compound": "O=S(=O)(CC(F)(F)F)c1nc(-c2ccccc2)c(-c2ccccc2)[nH]1", "values": [{"measurement": "ED50", "setting": "[1]", "result": 15, "unit": "mg/kg"}, {"measurement": "ED50", "setting": "[10]", "result": 10.4, "unit": "mg/kg"}]}, {"compound": "O=S(=O)(c1nc(-c2ccccc2)c(-c2ccccc2)[nH]1)C(F)F", "values": [{"measurement": "ED50", "setting": "[11]", "result": 6, "unit": "mg/kg"}]}, {"compound": "COc1ccc(-c2[nH]c(S(=O)(=O)C(F)(F)F)nc2-c2ccc(F)cc2)cc1", "values": [{"measurement": "ED50", "setting": "[12]", "result": 0.12, "unit": "mg/kg"}]}, {"compound": "CN(C)c1ccc(-c2[nH]c(SC(F)(F)C(F)F)nc2-c2ccccc2)cc1", "values": [{"measurement": "ED50", "setting": "[13]", "result": 34, "unit": "mg/kg"}, {"measurement": "ED50", "setting": "[1]", "result": 3, "unit": "mg/kg"}]}]}
